Fewer inactive variants are shown than the library holds.
B1: tRNA (parent)
chain: GUUCCGUUGGCGUAAUGGUAACGCGUCUCCCUCCUAAGGAGAAGACUGCGGGUUCGAGUCCCGUACGGAACG

Variants of: B1
Test: yeast fitness relative to wild type (ratio to wild type); higher = fitter; tRNA-Arg(CCU), competitive growth, 37 C, YPD
Procedure, shortened: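 Amplicons of the tRNA-Arg(CCU) gene were sequenced, 100-nucleotide paired-end, from the start population and from each end population of a pooled yeast competition. The competition, in six parallel replicates, lasted 24 hours in YPD at 37°C. Fitness relative to wild type was calculated from changes in genotype frequencies. Genotypes had to have ≥ 100 starting reads, and estimates < 0.5 were set to 0.5.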

Compared with GUUCCGUUGACGUAAUGGUAACGCGUCUCCCUCCUGAGGAGAAGACUGCGGGUUCGAGCCCCGUACGGAGCG, GUUCCGUUGGCGUAAUGGUGACGCGUCUCCCUCCUAAGCAGAAGACUGCGGGUUCGAGUCCCGUACGGAACG is higher in yeast fitness: ≤ 0.5 for the first, 0.829 for the second.

First: GUUCCGUUGGCGUGAUGGUAACGCGUCUCCCUUCUAAGGAGAGGACUGCGGGUUCGAGUCCCGUACGGAACG
Second: GUGCCGUUGGCGUAAUGGUAACGCGUCUCCCUCCUAAGGAGAAGACUGAGGGUUCGAGUCCCGUACGGAACG
The yeast fitness of the first is lower: ≤ 0.5 for the first, 0.655 for the second.

First: GUUCGGUUGGCGUAAUGGUCACGCGUCUCCCUCGUAAGGAGAAGACUGCGGGUUCGAGUCCCGUACGGAACG
Second: GUUCCGUUGGCGUAAUGGUAAAGCGUCUCCCUCCUUAGGAGAAGACUGCGGGUUCGAGUCCCGUACGGAACG
The yeast fitness of the first is lower: ≤ 0.5 for the first, 0.586 for the second.

GUUCCGUUGGCGUACUUGAAACGCGUCUCCUUCAUAAGGAGAAGACUGCGGGUUCGAGUCCCGUACGGAACG and GUUCCGUUGGCCUAAUGGUAACGCGUCUCUCUCCUAAGGAGAAGACUGCGGGUUCGAGACCCGUACGGAACG cannot be ordered by yeast fitness: ≤ 0.5 for the first, ≤ 0.5 for the second.

GUUCCGUUAGCGUAAUGGUAGCGCGUCUGCCUCGUAAGGAGAAGACUGCGGGUUCGAGUCCCGUACGGAACG and GUUCCGUUGGCGUAAUGGUAACGCGUCUCCAUCCUAAGGCGAAGACAGCGGGUUCGAGUCCCGAACGGAACG cannot be ordered by yeast fitness: ≤ 0.5 for the first, ≤ 0.5 for the second.

GUUCCGUUCGCGUAAUGGUAACGCGUCUCCCUCCGAAGGAAAAGACUGCGGGUUCAAGUCCCGUACGGACCG and GUUCCGUUGGCGUAAUGGUAACGCGUCUCCCUCCUAAGGCGCAGACUGCGGGAUCGAGUCCCGUACGGAACG cannot be ordered by yeast fitness: ≤ 0.5 for the first, ≤ 0.5 for the second.

Going from GUUCCGUUGGCGUAAUGGUAACGCGUCGCCCUCCUAAGGAGAAGACUGCGGGUUCGAGUCGCGUACGGAACG to GUUCCGUUGGUGUAAUGGUAACGCAUCUCCCUCCUAAGGAGAAGACUGCGGGUUCGAGUCCCGUACGGACCG, the yeast fitness rises from 0.634 to 0.892.

Compared with GUUCGGUUGGAGUGAUGGUAACGCCUCUGCCUCCUAAGGAGAAGACUGCGGGUUCGAGUCCCGUACGGAGCG, GUUCCGUUGGCGUAAUGGGAACGCGUCUCCCUCCUAAGGAGAAGACUGCGGGUUGGAGUCCCGUACGGAACG is higher in yeast fitness: ≤ 0.5 for the first, 0.651 for the second.

Going from GUUGCGUUGGCGUAAUGGUAACGCGUGUCCCUCCUAAGGAGAAGACUGCGGGUUCGAGUCCCGUUCGUAACG to GUUCCGUUGGCGUAAUGGUAACGCGUCUCCCUCCUAAGGAGAAGACUGCGUGUUCGAGUCUCGUACGGAACG, the yeast fitness rises from 0.562 to 0.747.

Compared with GUUCCGUUGGCGUAACGGUAACGCGUCUCCCUCCUAAGGAGAAGAGUGCGGGUUCGAGUCCCGUACGGAACG, GUUCCAUUGGCGUAAUCGUAACGCGUCUCCAUCCUUAGGAGAAGACUGCGGGUUGGAGUCCCAUACGGAACG is lower in yeast fitness: 0.979 for the first, ≤ 0.5 for the second.

First: GUUCCGUUGGCGUAAUCCUAAAGCGUCCCCCUCCUAAGGAGAAGACUGCGGGUUCGAGUACCGUAUGGAACG
Second: GUUCCGUUGGCGUUAUGGUAACGCGUCUCCCUCCUAAGGAGACGACUGCGGGUUCGAGUCCUGUAUGGAACG
The yeast fitness of the first is higher: 0.677 for the first, ≤ 0.5 for the second.

Compared with GUCCCGUUGGCGUAAUGGUAACGCGUCUCCCUCCUAAGGCGAAGACUGCGGGUUCGAGUCGCGUACGGAACG, GUUCCGUUGGCGUAAUGGUAACGUGUCUCCCUCCUAAGGAGAAGAAUGCGGGUUCGAGUCCCGCACGGAACG is higher in yeast fitness: 0.576 for the first, 0.973 for the second.

Compared with GUUCCGUUGGCGUAAUGGUAACGAGUCUCCCUCCUAAGCAGGAGACUGCGGGUUCGAGUCCCGUACGGAACG, GUUCCGUUGGCGUAAUGGUAACGCGUCGCCCUCCUAAGGAGUAGACUGCGGGUUCGAGUCCCGUACGGAACG is higher in yeast fitness: ≤ 0.5 for the first, 0.71 for the second.

GUUCCGUUGGCAUAAUGGUAACACGUCUCCCUCCGGAGGAGAAGAUUGCGGGUUCGUGUCCCGUACGGAACG and GUUCCGUUGGCGUAAUGGUGACGCGUCUCCCUCCUAAGUCGAAGACUGCGGGUUCGAGUCCCGUACGGAACG cannot be ordered by yeast fitness: ≤ 0.5 for the first, ≤ 0.5 for the second.

GUUCCGUUGGCGUCAUGGUAACGCGUCUGACUCCUAAGGAGAAGACUGCGGGUUCGAGUCCAGUACGGCACG and GUUCCGGUGGCGUAAUGGUAACGCGUCUGCCUCCCAAGGAGAAGAUUGCGGGUUCGAGUCCCGUACGGAACG cannot be ordered by yeast fitness: ≤ 0.5 for the first, ≤ 0.5 for the second.

GUUCCGAUCGCGUAAUCGUAACGCGUCUCCCUCCUAAGGAGAAGACUACGGGUUCGAGUCCCGUAUGGAACG and GUUCCGUUGGCGUAAUGGUAACGCGUCUCCCUCCUACGGAGAAGACUGCGGCUUCGAGUGACGUAUGGAACG cannot be ordered by yeast fitness: ≤ 0.5 for the first, ≤ 0.5 for the second.

Compared with GUUCCGAUGGAGUCAUGGUAACGCGUCUCCCUCAUAAGGAGAAGACUGCGGGUUCGAGUCCCGUACGGAACG, GUUCCGUUGGCGUAAUGGUAACGCGUCUCCCUCCUAAGGAGAAGAAUGCGGGUUCGGGUCCCGUACGGAACG is higher in yeast fitness: ≤ 0.5 for the first, 0.964 for the second.

Compared with GUUUCGUUGGCGUAAUGGUAACGCGUCUCCCUCCUAAGGAGAAGACUGCGGGUUCGCGUCCUGUACGGAACG, GUUCCGUUGGGGUAAUGGUGACGCGUCUCCCUCCUAAGGAGAAGACGGCGGGUUCGAGUCCCGUACGGAACG is lower in yeast fitness: 0.601 for the first, ≤ 0.5 for the second.

Variant GUUCCGUUGGCGUAAUGGUAACGCGUCUCCCACCUAAGGAGAAGACUGCGGGUUCGAGUCUCGUACGGAACG has a yeast fitness of 0.855.
